# Activity calls are given as the source filed them. No cut-off for these calls is given here.
# Columns and labels:
# MIA PaCa-2 = experiment: Antiproliferative activity against human MIAPaCa2 cells after 72 hrs by MTT assay; assay type: functional, cell-based; details: MIA PaCa-2, 72 h
# How it was run: (§1)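 Monolayers in DMEM with 10% FBS, 2 mM L-glutamine, penicillin/streptomycin, 37 °C, 5% CO2. Seeded at 3 × 10³ to 6 × 10³ cells/well on day 0. Agents added the next day in five 10-fold dilutions (10^-8–10^-4 mol/L), with a DMSO solvent control (max 0.25%). MTT read at 570 nm after 72 h. Quadruplicate points, three experiments. IC50 is the concentration giving 50% growth inhibition.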
# HeLa = experiment: Antiproliferative activity against human HeLa cells after 72 hrs by MTT assay; assay type: functional, cell-based; how it was run: as §1
# NCI-H460 [1] = experiment: Antiproliferative activity against human H460 cells after 72 hrs by MTT assay; assay type: functional, cell-based; details: NCI-H460, 72 h; how it was run: as §1
# SW-620 = experiment: Antiproliferative activity against human SW620 cells after 72 hrs by MTT assay; assay type: functional, cell-based; details: SW-620, 72 h; how it was run: as §1
# [2] = Antiproliferative activity against human WI38 cells after 72 hrs by MTT assay; assay type: cell-based; details: WI-38, 72 h; how it was run: as §1
# MCF7 = experiment: Antiproliferative activity against human MCF7 cells after 72 hrs by MTT assay; assay type: functional, cell-based; details: MCF7, 72 h; how it was run: as §1
# HEp-2 = experiment: Antiproliferative activity against human Hep2 cells after 72 hrs by MTT assay; assay type: functional, cell-based; details: HEp-2, 72 h; how it was run: as §1
# NCI-H460 [3] = experiment: Cell cycle arrest in human H460 cells assessed as induction of G1 phase delay at 50 uM after 24 hrs using propidium iodide staining by FACS; assay type: functional, cell-based
# How it was run: (§2)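 H 460 cells seeded at 2 × 10⁵/well and treated after overnight incubation with 5, 10 or 50 µM for 24 or 48 h. Attached and floating cells were pooled, fixed in 70% ethanol, treated with 0.2 µg/µL RNase A (37 °C, 15 min) and stained with 50 µg/mL propidium iodide. Flow cytometry counted 20000 events, in duplicate across two independent experiments.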
# NCI-H460 [4] = experiment: Induction of apoptosis in human H460 cells assessed as early apoptotic cells after 48 hrs using annexin V staining by FACS; assay type: functional, cell-based
# How it was run: (§3)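 H 460 cells seeded at 2 × 10⁵/well and exposed for 48 h (5, 10 or 50 µM) against a vehicle control. Floating and attached cells were pooled and washed in binding buffer (10 mM HEPES, 140 mM NaCl, 2.5 mM CaCl2, pH 7.4). They were stained 20 min with annexin V Alexa Fluor 488 and 1 µg/mL 7-AAD, then read by flow cytometry. Quadrants: viable, early apoptotic, late apoptotic.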
# NCI-H460 [5] = experiment: Induction of apoptosis in human H460 cells assessed as viable cells after 48 hrs using annexin V staining by FACS; assay type: functional, cell-based; how it was run: as §3
# NCI-H460 [6] = experiment: Cell cycle arrest in human H460 cells assessed as reduction of percentage of cells in S phase at 5 to 50 uM after 24 hrs using propidium iodide staining by FACS; assay type: functional, cell-based; how it was run: as §2
# NCI-H460 [7] = experiment: Cell cycle arrest in human H460 cells assessed as increase in percentage of cells in G1 phase at 10 uM after 24 hrs using propidium iodide staining by FACS; assay type: functional, cell-based; how it was run: as §2
# NCI-H460 [8] = experiment: Induction of apoptosis in human H460 cells assessed as early apoptotic cells at 50 uM after 48 hrs using annexin V staining by FACS; assay type: functional; how it was run: as §3
# NCI-H460 [9] = experiment: Induction of apoptosis in human H460 cells assessed as late apoptotic cells at 50 uM after 48 hrs using annexin V staining by FACS; assay type: functional; how it was run: as §3
# NCI-H460 [10] = experiment: Cell cycle arrest in human H460 cells assessed as increase in percentage of cells in G1 phase at 10 uM after 48 hrs using propidium iodide staining by FACS; assay type: functional, cell-based; how it was run: as §2
# NCI-H460 [11] = experiment: Induction of apoptosis in human H460 cells assessed as late apoptotic cells after 48 hrs using annexin V staining by FACS; assay type: functional, cell-based; how it was run: as §3
# NCI-H460 [12] = experiment: Cell cycle arrest in human H460 cells assessed as reduction of percentage of cells in S phase at 50 uM after 48 hrs using propidium iodide staining by FACS; assay type: functional, cell-based; how it was run: as §2
# NCI-H460 [13] = experiment: Cell cycle arrest in human H460 cells assessed as reduction of percentage of cells in S phase at 50 uM after 24 hrs using propidium iodide staining by FACS; assay type: functional, cell-based; how it was run: as §2
# NCI-H460 [14] = experiment: Cell cycle arrest in human H460 cells assessed as reduction of percentage of cells in S phase at 5 to 50 uM after 48 hrs using propidium iodide staining by FACS; assay type: functional, cell-based; how it was run: as §2
# NCI-H460 [15] = experiment: Cell cycle arrest in human H460 cells assessed as induction of G2 phase delay at 50 uM after 24 hrs using propidium iodide staining by FACS; assay type: functional, cell-based; how it was run: as §2
# NCI-H460 [16] = experiment: Cell cycle arrest in human H460 cells assessed as induction of G2 phase delay at 50 uM after 48 hrs using propidium iodide staining by FACS; assay type: functional, cell-based; how it was run: as §2
# NCI-H460 [17] = experiment: Cell cycle arrest in human H460 cells assessed as induction of G1 phase delay at 50 uM after 48 hrs using propidium iodide staining by FACS; assay type: functional, cell-based; how it was run: as §2
# NCI-H460 [18] = experiment: Induction of apoptosis in human H460 cells assessed as viable cells at 50 uM after 48 hrs using annexin V staining by FACS; assay type: functional; details: NCI-H460, 48 h, read-out: Activity; how it was run: as §3
# NCI-H460 [19] = experiment: Induction of apoptosis in human H460 cells assessed as early apoptotic cells at 10 uM after 48 hrs using annexin V staining by FACS; assay type: functional; how it was run: as §3
# NCI-H460 [20] = experiment: Cell cycle arrest in human H460 cells assessed as increase in percentage of cells in sub-G1 phase at 5 to 50 uM after 48 hrs using propidium iodide staining by FACS; assay type: functional, cell-based; how it was run: as §2
# NCI-H460 [21] = experiment: Cell cycle arrest in human H460 cells assessed as increase in percentage of cells in sub-G1 phase at 5 to 50 uM after 24 hrs using propidium iodide staining by FACS; assay type: functional, cell-based; how it was run: as §2
# NCI-H460 [22] = experiment: Induction of apoptosis in human H460 cells assessed as late apoptotic cells at 10 uM after 48 hrs using annexin V staining by FACS; assay type: functional; how it was run: as §3
# NCI-H460 [23] = experiment: Induction of apoptosis in human H460 cells assessed as viable cells at 10 uM after 48 hrs using annexin V staining by FACS; assay type: functional; details: NCI-H460, 48 h, read-out: Activity; how it was run: as §3
# NCI-H460 [24] = experiment: Induction of apoptosis in human H460 cells assessed as early apoptotic cells at 5 uM after 48 hrs using annexin V staining by FACS; assay type: functional; how it was run: as §3
# NCI-H460 [25] = experiment: Induction of apoptosis in human H460 cells assessed as complete cell death at 50 uM after 48 hrs; assay type: functional, cell-based
# NCI-H460 [26] = experiment: Induction of apoptosis in human H460 cells assessed as viable cells at 5 uM after 48 hrs using annexin V staining by FACS; assay type: functional; details: NCI-H460, 48 h, read-out: Activity; how it was run: as §3
# NCI-H460 [27] = experiment: Induction of apoptosis in human H460 cells assessed as late apoptotic cells at 5 uM after 48 hrs using annexin V staining by FACS; assay type: functional; how it was run: as §3
# NCI-H460 [28] = experiment: Induction of apoptosis in human H460 cells at 50 uM after 24 hrs; assay type: functional
Compound,IC50 (MIA PaCa-2),IC50 (HeLa),IC50 (NCI-H460 [1]),IC50 (SW-620),IC50 (MCF7),IC50 [2],IC50 (HEp-2),also measured
CC(C)NC(=N)c1ccc2nc(NC(=O)c3ccccc3Cl)sc2c1,45000 nM,23 µM,59000 nM,45 µM,16 µM,61 µM,,
Cc1cccc(Nc2nc3ccc(C#N)cc3s2)n1,6000 nM,8 µM,,4 µM,8 µM,> 10 µM,> 10 µM,
Cc1ccc(Nc2nc3ccc(C(=N)NC(C)C)cc3s2)nc1.Cl.Cl,14000 nM,12 µM,15000 nM,12 µM,8 µM,31 µM,,Activity (NCI-H460 [3]): Active; Activity (NCI-H460 [4]): Dose-dependent effect; Activity (NCI-H460 [5]): Dose-dependent effect; Activity (NCI-H460 [6]): Active; Activity (NCI-H460 [7]): inactive; Activity (NCI-H460 [8]): 13.58%; Activity (NCI-H460 [9]): 2.39%; Activity (NCI-H460 [10]): inactive; Activity (NCI-H460 [11]): Dose-dependent effect; Activity (NCI-H460 [12]): Active; Activity (NCI-H460 [13]): Active; Activity (NCI-H460 [14]): Active; Activity (NCI-H460 [15]): Active; Activity (NCI-H460 [16]): Active; Activity (NCI-H460 [17]): Active; viability at 50 µM (NCI-H460 [18]): 83.2%
CC(C)NC(=N)c1ccc(C(=O)Nc2nc3ccccc3s2)cc1,17000 nM,9 µM,16000 nM,17 µM,13 µM,16 µM,,
N#Cc1ccc(Nc2nc3ccc(C#N)cc3s2)cc1,> 10000 nM,> 10 µM,,> 10 µM,> 10 µM,> 10 µM,> 10 µM,
N#Cc1ccc2nc(Nc3ccc(Cl)cn3)sc2c1,6000 nM,> 10 µM,,≥ 10 µM,10 µM,> 10 µM,> 10 µM,
Cc1ccnc(Nc2nc3ccc(C(=N)NC(C)C)cc3s2)c1,3000 nM,4 µM,2000 nM,3 µM,2 µM,12.5 µM,,

# The next lines start with results.
IC50 (MIA PaCa-2),IC50 (HeLa),IC50 (NCI-H460 [1]),IC50 (SW-620),IC50 (MCF7),Compound,IC50 [2],IC50 (HEp-2),also measured
3000 nM,> 10 µM,,3 µM,> 10 µM,Cc1cccnc1Nc1nc2ccc(C#N)cc2s1,2.3 µM,> 10 µM,
2000 nM,2 µM,2000 nM,2 µM,2 µM,Cc1cccc(Nc2nc3ccc(C4=NCCN4)cc3s2)n1.Cl.Cl,2 µM,,Activity (NCI-H460 [19]): 24.05%; Activity (NCI-H460 [20]): Active; Activity (NCI-H460 [4]): Dose-dependent effect; Activity (NCI-H460 [5]): Dose-dependent effect; Activity (NCI-H460 [21]): Active; Activity (NCI-H460 [6]): Active; Activity (NCI-H460 [11]): Dose-dependent effect; Activity (NCI-H460 [22]): 5.58%; Activity (NCI-H460 [14]): Active; viability at 10 µM (NCI-H460 [23]): 67.7%
3000 nM,4 µM,3000 nM,9 µM,3 µM,Cc1cccc(Nc2nc3ccc(C(=N)NC(C)C)cc3s2)n1.Cl.Cl,19 µM,,Activity (NCI-H460 [19]): 16.43%; Activity (NCI-H460 [20]): Active; Activity (NCI-H460 [4]): Dose-dependent effect; Activity (NCI-H460 [5]): Dose-dependent effect; Activity (NCI-H460 [24]): 12.24%; Activity (NCI-H460 [21]): Active; Activity (NCI-H460 [6]): Active; Activity (NCI-H460 [25]): Active; Activity (NCI-H460 [11]): Dose-dependent effect; viability at 5 µM (NCI-H460 [26]): 83.1%; Activity (NCI-H460 [22]): 3.75%; Activity (NCI-H460 [27]): 3.37%; Activity (NCI-H460 [14]): Active; Activity (NCI-H460 [28]): 40%; viability at 10 µM (NCI-H460 [23]): 77.7%
3000 nM,5 µM,2000 nM,5 µM,2 µM,Cc1cccnc1Nc1nc2ccc(C(=N)NC(C)C)cc2s1,14 µM,,
1600 nM,1 µM,1500 nM,1.3 µM,1.4 µM,Clc1ccc(Nc2nc3ccc(C4=NCCN4)cc3s2)nc1,1 µM,,
